For data set [1], the system named is HeLa. In words: Induction of microtubule stabilization in human HeLa cells assessed as formation of multiple aberrant mitotic spindle at 5 times IC50 after 18 hrs by indirect immunofluorescence assay. It is filed as cell-based. Summed up: (§1)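 HeLa cells treated for 18 h at 5-fold each compound's own antiproliferative IC50, with EtOH as vehicle control. Mitotic and interphase microtubules stained by indirect immunofluorescence with a β-tubulin antibody and viewed by fluorescence microscopy.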

Data set [2] in a line: Toxicity in ip dosed athymic nude mouse harboring tumor. It is filed as organism-based. As to conditions: in vivo. Put shortly:
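Dose tolerance was assessed in tumor-bearing mice carrying drug-sensitive or drug-resistant xenografts, with compound given by ip injection. A cumulative maximal tolerated dose was determined.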

Data set [3] concerns HeLa. In words: Induction of microtubule stabilization in human HeLa cells assessed as bundling of interphase microtubule at 5 times IC50 after 18 hrs by indirect immunofluorescence assay. The data set is classed as cell-based. Put shortly:
as §1

In data set [4] the test system is HeLa. In words: Antiproliferative activity against human HeLa cells after 48 hrs by sulforhodamine B assay. It is filed as functional, cell-based. Put shortly: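 HeLa cells (STR-validated) grown in BME with 10% FBS and gentamycin, seeded 2500/well, left to adhere overnight, then exposed to compounds for 48 h. Cell density read by sulforhodamine B staining. IC50 is the concentration giving 50% inhibition of cell density versus vehicle, fitted by nonlinear regression. Mean of 3 or 4 experiments, each in triplicate, ±SD.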

Data set [5] is filed under the species Sus scrofa. Description: Induction of porcine brain tubulin polymerization at 5 uM by turbidimetric method. Put shortly:
(§2)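 Compound or vehicle (1% EtOH) added; samples prepared on ice, then warmed to 37 °C to start polymerization. Rate and extent followed turbidimetrically at 340 nm.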

For data set [6], the system named is NCI/ADR-RES. Description: Antitumor activity against human NCI/ADR-RES cells xenografted in athymic nude mouse assessed as time required to show half of the tumors to reach tumor volume <1500 mm3 at 20 ug administered intratumorally on day 0, 3, 6, 10 and 14 measured after 5 days. The data set is classed as functional. Summed up:
(§3)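 NCI/ADR-RES tumor fragments implanted s.c. in the flanks of female athymic nude mice. Randomized at a mean tumor volume of 250 mm3 (range 100−465). Dosing was 20 μg in 200 μL of 10% EtOH/PBS by intratumoral injection on days 0, 3, 6, 10 and 14; vehicle and paclitaxel groups ran alongside. Caliper volume = L×W×H. Mice were euthanized at 1500 mm3. Two-way ANOVA with Tukey post hoc.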
(A xenograft is tissue or cells of one species grown in another, often human tumour cells in immunodeficient mice.)

Data set [7] relates to NCI/ADR-RES. Description: Antitumor activity against human NCI/ADR-RES cells xenografted in athymic nude mouse assessed as reduction in tumor growth at 20 ug administered intratumorally on day day 0, 3, 6, 10 and 14 measured on day 0 post dose. It is filed as functional, cell-based. Summed up:
as §3

Data set [8] relates to NCI/ADR-RES. In words: Antitumor activity against human NCI/ADR-RES cells xenografted in athymic nude mouse assessed as reduction in tumor growth at 20 ug administered intratumorally on day 0, 3, 6, 10 and 14 measured on day 12 to 14 post dose. The data set is classed as functional, cell-based. Summed up: as §3
Data set [9] concerns NCI/ADR-RES. In words: Antitumor activity against human NCI/ADR-RES cells xenografted in athymic nude mouse administered via ip. It is filed as functional, cell-based.
The test system of the next data set is Mus musculus. Description: Toxicity in athymic nude mouse xenografted with human NCI/ADR-RES cells assessed as adverse effect at 20 ug administered intratumorally on day 0, 3, 6, 10 and 14 measured on day 12. It is filed as organism-based. Conditions: in vivo, other. Put shortly:
as §3

In data set [10] the test system is NCI/ADR-RES. In words: Antitumor activity against human NCI/ADR-RES cells xenografted in athymic nude mouse assessed as reduction in tumor growth at 20 ug administered intratumorally on day 0, 3, 6, 10 and 14 measured on day 12. It is filed as functional, cell-based. Put shortly: as §3
Data set [11] is filed under the species Sus scrofa. Description: Induction of porcine brain tubulin polymerization at 5 to 20 uM by turbidimetric method. Put shortly:
as §2

Data set [12] relates to NCI/ADR-RES. In words: Antitumor activity against human NCI/ADR-RES cells xenografted in athymic nude mouse assessed as reduction in tumor growth at 40 ug administered intratumorally on day 0, 3, 6, 10 and 14 measured on day 12 to 14 post dose. It is filed as functional, cell-based. Summed up:
(§4)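 NCI/ADR-RES tumor fragments implanted s.c. in flanks of female athymic nude mice. At about 250 mm3 (100−465 mm3), mice were grouped (n = 7−9). Tumors were injected directly with 200 μL on days 0, 3, 6, 10 and 14: 20 μg in 10% EtOH/PBS, paclitaxel 40 μg in 1% Cremophor/EtOH in PBS, or vehicle. Volume = length × width × height by calipers.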

Data set [13] deals with NCI/ADR-RES. Description: Antitumor activity against human NCI/ADR-RES cells xenografted in athymic nude mouse assessed as reduction in tumor growth at 40 ug administered intratumorally on day 0, 3, 6, 10 and 14 measured up to 14 days during compound dosing. It is filed as functional, cell-based. Put shortly: as §4
For data set [14], the system named is NCI/ADR-RES. Description: Antitumor activity against human NCI/ADR-RES cells xenografted in athymic nude mouse assessed as reduction in tumor growth at 40 ug administered intratumorally on day day 0, 3, 6, 10 and 14 measured on day 0 post dose. The data set is classed as functional, cell-based. Summed up: as §4

These results are taken from ChEMBL document CHEMBL4138275, “Taccalonolide Microtubule Stabilizers Generated Using Semisynthesis Define the Effects of Mono Acyloxy Moieties at C-7 or C-15 and Disubstitutions at C-7 and C-25” (J Nat Prod, 2018).

Calls of active or inactive are those of the source. The calls are words filed in the database; no cut-off is given here.

As usually defined, the IC50 is the concentration at which inhibition is half-maximal. Low values mean higher potency, high ones lower potency.

In the case of `CC(=O)O[C@H]1[C@H]2[C@H]([C@@H]3[C@@H](OC(=O)C(C)C)[C@@H]4[C@H]([C@H](C)[C@H]5O[C@]56OC(=O)[C@@](C)(O)[C@]46C)[C@@]3(C)[C@H]1OC(C)=O)[C@@H](O)C(=O)[C@H]1C[C@@H]3O[C@@H]3[C@H](OC(C)=O)[C@]21C`, the outcome in the data set on HeLa [1], in the data set with HeLa [3] and in the data set filed under Sus scrofa [5] was Active. Also, in [2], the MTD is below 10 mg/kg. In the data set with HeLa [4], this molecule came in with an IC50 of 10.6 nM.

With `CC(=O)O[C@H]1[C@H]2[C@H]([C@@H]3[C@@H](O)[C@@H]4[C@H]([C@H](C)[C@H]5O[C@]56OC(=O)[C@@](C)(O)[C@]46C)[C@@]3(C)[C@H]1OC(C)=O)[C@@H](OC(=O)CC(C)C)C(=O)[C@H]1C[C@@H]3O[C@@H]3[C@H](OC(C)=O)[C@]21C`, the outcome with HeLa [1], in the data set on NCI/ADR-RES [7], with NCI/ADR-RES [8], with HeLa [3], in the data set filed under Sus scrofa [5] and in the data set on NCI/ADR-RES [10] was Active. In the data set with NCI/ADR-RES [6], the Time worked out at 38 days. In addition, the MTD in data set [2] is below 10 mg/kg. The same molecule displayed an IC50 in the data set on HeLa [4] of 2.4 nM. Besides, in the data set on NCI/ADR-RES [9], the result was inactive. For the same molecule, the Activity result with Mus musculus is listed as “Non-Toxic”.

In the case of `CC(=O)O[C@H]1[C@H]2[C@H]([C@@H]3[C@@H](OC(=O)C4CC4)[C@@H]4[C@H]([C@H](C)[C@H]5O[C@]56OC(=O)[C@@](C)(O)[C@]46C)[C@@]3(C)[C@H]1OC(C)=O)[C@@H](O)C(=O)[C@H]1C[C@@H]3O[C@@H]3[C@H](OC(C)=O)[C@]21C`, the result in the data set on HeLa [1], in the data set on HeLa [3] and in the data set listed under Sus scrofa [5] was Active. Moreover, the MTD in data set [2] is below 10 mg/kg. This molecule also yielded an IC50 with HeLa [4] of 27.5 nM.

For the molecule `CC(=O)O[C@H]1[C@H]2[C@H]([C@@H]3[C@@H](O)[C@@H]4[C@H]([C@H](C)[C@H]5O[C@]56OC(=O)[C@@](C)(O)[C@]46C)[C@@]3(C)[C@H]1OC(C)=O)[C@@H](O)C(=O)[C@H]1C[C@@H]3O[C@@H]3[C@H](OC(C)=O)[C@]21C`, in the data set on HeLa [4], inhibition was half-maximal at 4.2 nM (IC50). The outcome in the data set on NCI/ADR-RES [9] was inactive. For the same molecule, in the data set filed under Sus scrofa [11], the result was Active.

Regarding `CC(=O)O[C@H]1[C@H]2[C@H]([C@@H]3[C@@H](OC=O)[C@@H]4[C@H]([C@H](C)[C@H]5O[C@]56OC(=O)[C@@](C)(O)[C@]46C)[C@@]3(C)[C@H]1OC(C)=O)[C@@H](O)C(=O)[C@H]1C[C@@H]3O[C@@H]3[C@H](OC(C)=O)[C@]21C`, the outcome in the data set on HeLa [1] was Active. In the data set on HeLa [4], this molecule came in with an IC50 of 8.4 nM.

In the case of `CC(=O)O[C@H]1[C@H]2[C@H]([C@@H]3[C@@H](OC(=O)C(C)(C)C)[C@@H]4[C@H]([C@H](C)[C@H]5O[C@]56OC(=O)[C@@](C)(O)[C@]46C)[C@@]3(C)[C@H]1OC(C)=O)[C@@H](O)C(=O)[C@H]1C[C@@H]3O[C@@H]3[C@H](OC(C)=O)[C@]21C`, the outcome in the data set on HeLa [1] and in the data set with HeLa [3] was Active. In addition, the MTD in [2] is below 10 mg/kg. The molecule also registered a half-inhibitory concentration (IC50) in the data set with HeLa [4] of 4.2 nM.

As for `CC(=O)O[C@@H]1[C@H]2[C@H]3[C@H]([C@H](OC(C)=O)[C@H](OC(C)=O)[C@]2(C)[C@H]2[C@H](C)[C@H]4O[C@]45OC(=O)[C@@](C)(O)[C@]5(C)[C@H]12)[C@]1(C)[C@H](C[C@@H]2O[C@@H]2[C@@H]1OC(C)=O)C(=O)[C@@H]3O`, the IC50 with HeLa [4] was determined as 23 nM. Further, in the data set with NCI/ADR-RES [9], the result was Active.

For `CC(=O)O[C@H]1[C@H]2[C@H]([C@@H]3[C@@H](O)[C@@H]4[C@H]([C@H](C)[C@H]5O[C@]56OC(=O)[C@@](C)(OC(=O)C(C)C)[C@]46C)[C@@]3(C)[C@H]1OC(C)=O)[C@@H](OC(=O)C(C)C)C(=O)[C@H]1C[C@@H]3O[C@@H]3[C@H](OC(C)=O)[C@]21C`, the outcome in the data set on HeLa [1] was Active. This molecule also displayed a 50% inhibitory concentration (IC50) in the data set with HeLa [4] of 790 nM.

For `CC(=O)O[C@H]1[C@H]2[C@H]([C@@H]3[C@@H](O)[C@@H]4[C@H]([C@H](C)[C@H]5O[C@]56OC(=O)[C@@](C)(O)[C@]46C)[C@@]3(C)[C@H]1OC(C)=O)[C@@H](OC(=O)C(C)C)C(=O)[C@H]1C[C@@H]3O[C@@H]3[C@H](OC(C)=O)[C@]21C`, the result in the data set with HeLa [1] and in the data set on HeLa [3] was Active. In the data set on HeLa [4], this molecule displayed an IC50 of 19 nM.

With `CC(=O)O[C@H]1C(=O)[C@@]2(C)[C@H]([C@H](OC(=O)c3ccccc3)[C@]3(O)C[C@H](OC(=O)[C@H](O)[C@@H](NC(=O)c4ccccc4)c4ccccc4)C(C)=C1C3(C)C)[C@]1(OC(C)=O)CO[C@@H]1C[C@@H]2O`, the outcome with NCI/ADR-RES [12] was Active. Moreover, the result in the data set with NCI/ADR-RES [13] and with NCI/ADR-RES [14] was inactive.

As to `CC(=O)O[C@H]1[C@H]2[C@H]([C@@H]3[C@@H](O)[C@@H]4[C@H]([C@H](C)[C@H]5O[C@]56OC(=O)[C@@](C)(O)[C@]46C)[C@@]3(C)[C@H]1OC(C)=O)[C@@H](OC(=O)C(C)(C)C)C(=O)[C@H]1C[C@@H]3O[C@@H]3[C@H](OC(C)=O)[C@]21C`, the result with HeLa [1], in the data set with HeLa [3] and in the data set filed under Sus scrofa [5] was Active. Further, the IC50 in the data set with HeLa [4] was 9 nM.

As to `CC(=O)O[C@H]1[C@H]2[C@H]([C@@H]3[C@@H](O)[C@@H]4[C@H]([C@H](C)[C@H]5O[C@]56OC(=O)[C@@](C)(OC(=O)CC(C)C)[C@]46C)[C@@]3(C)[C@H]1OC(C)=O)[C@@H](OC(=O)CC(C)C)C(=O)[C@H]1C[C@@H]3O[C@@H]3[C@H](OC(C)=O)[C@]21C`, the outcome in the data set on HeLa [1] and in the data set with HeLa [3] was Active. In the data set on HeLa [4], this molecule showed an IC50 of 250 nM.

For the molecule `CC(=O)O[C@H]1[C@H]2[C@H]([C@@H]3[C@@H](O)[C@@H]4[C@H]([C@H](C)[C@H]5O[C@]56OC(=O)[C@@](C)(OC(=O)C5CC5)[C@]46C)[C@@]3(C)[C@H]1OC(C)=O)[C@@H](OC(=O)C1CC1)C(=O)[C@H]1C[C@@H]3O[C@@H]3[C@H](OC(C)=O)[C@]21C`, the result in the data set on HeLa [1] and in the data set with HeLa [3] was Active. In addition, 130 nM corresponded to half-maximal inhibition with HeLa [4] (IC50).
